Assay results published in ChEMBL document CHEMBL3233008, “Design, synthesis, and biological evaluation of Erythrina alkaloid analogues as neuronal nicotinic acetylcholine receptor antagonists” (J Med Chem, 2013).
Calls of active or inactive are those of the source. The calls are words filed in the database; no cut-off is given here.

What was measured:
[1] = molecular target: Sodium-dependent noradrenaline transporter (Homo sapiens, UniProt P23975); experiment: Displacement of [3H]-dopamine from human NET expressed in African green monkey COS7 cells after 10 mins; assay type: cell-based, COS-7
Procedure, shortened: (§1)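 COS7 cells transiently transfected with human SERT, NET or DAT, assayed 40–48 h later. 30 min preincubation with compound in PBS pH 7.4 plus 0.1 mM CaCl2, 0.5 mM MgCl2; ascorbic acid 1 mM added for NET/DAT. Substrate 50 nM final: [3H]serotonin for SERT, [3H]dopamine for NET/DAT.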

[2] = molecular target: T1, Neuronal acetylcholine receptor; alpha3/beta4 (Rattus norvegicus, UniProt P04757+P12392); experiment: Antagonist activity at rat alpha3/beta4 nAChR expressed in HEK293 cells assessed as inhibition of (S)-nicotine-induced activity by FLIPR membrane potential blue assay; assay type: cell-based
Procedure, shortened: (§2)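 Mouse α4β2 in stably transfected HEK293T cells and rat α3β4 in stable HEK293 cells; FLIPR Membrane Potential Blue read-out. (S)-Nicotine agonist at EC70–EC80: 1 μM for α4β2, 3 μM for α3β4. Functional IC50 from 3–5 experiments in duplicate.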

[3] = molecular target: Neuronal acetylcholine receptor; alpha4/beta2 (Rattus norvegicus) (UniProt P09483+P12390); experiment: (§3) Displacement of [3H]epibatidine from rat alpha4/beta2 nAChR expressed in HEK293 cells; assay type: cell-based
Procedure, shortened: (§4)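 Membranes from HEK293 cells stably expressing rat α4β2, α3β4 or α4β4; [3H]epibatidine competition binding. IC50 converted to Ki by Cheng–Prusoff. Means of 3–5 experiments in duplicate.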

[4] = molecular target: Neuronal acetylcholine receptor; alpha4/beta2 (Rattus norvegicus, UniProt P09483+P12390); experiment: as §3; assay type: cell-based; procedure, shortened: as §4
[5] = Selectivity ratio of Ki for rat/mouse alpha7 nAChR/5HT3A to Ki for rat alpha4/beta2 nAChR
[6] = organism: Rattus norvegicus; experiment: Selectivity ratio of Ki for rat alpha3/beta4 nAChR to Ki for rat alpha4/beta2 nAChR
[7] = molecular target: Nicotinic acetylcholine receptor alpha-4/beta-2 (Mus musculus, UniProt Q8R493+Q9ERK7); experiment: Antagonist activity at mouse alpha4/beta2 nAChR expressed in HEK293 cells assessed as inhibition of (S)-nicotine-induced activity by FLIPR membrane potential blue assay; assay type: cell-based; procedure, shortened: as §2
[8] = organism: Rattus norvegicus; experiment: Selectivity ratio of Ki for rat alpha4/beta4 nAChR to Ki for rat alpha4/beta2 nAChR
[9] = molecular target: T1, Neuronal acetylcholine receptor; alpha3/beta4; experiment: Displacement of [3H]epibatidine from rat alpha3/beta4 nAChR expressed in HEK293 cells; assay type: cell-based; procedure, shortened: as §4
[10] = test system: Mus musculus; experiment: Antidepressant like activity in mouse at 30 mg/kg, sc administered 20 mins before test measured for 6 mins by forced swimming test; assay type: functional, organism-based; design: dose 30 mg/kg
Procedure, shortened: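 Mice, n = 7–8, placed singly in a 16 cm beaker holding 20 cm of water at 23.5–24.5 °C. Compound in 0.9% saline given sc at 10 mL/kg 20 min before testing. Swim distance tracked by camera over 6 min, with the first minute excluded. Analysed by one-way ANOVA with planned comparisons.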

[11] = molecular target: Sodium-dependent dopamine transporter (Homo sapiens, UniProt Q01959); experiment: Displacement of [3H]-dopamine from human DAT expressed in African green monkey COS7 cells after 10 mins; assay type: cell-based, COS-7; procedure, shortened: as §1
[12] = molecular target: Sodium-dependent serotonin transporter (Homo sapiens, UniProt P31645); experiment: Displacement of [3H]-serotonin from human SERT expressed in African green monkey COS7 cells after 10 mins; assay type: cell-based, COS-7; procedure, shortened: as §1
[13] = Displacement of [3H]MLA from rat/mouse alpha7 nAChR/5HT3A expressed in tsA201 cells; assay type: cell-based
Procedure, shortened: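 [3H]MLA binding on membranes from tsA201 cells transiently expressing a chimera of rat α7 amino-terminal domain and murine 5-HT3A ion-channel domain. Ki from IC50 via Cheng–Prusoff; 3–5 experiments in duplicate.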

[14] = molecular target: Neuronal acetylcholine receptor; alpha4/beta4 (Rattus norvegicus, UniProt P09483+P12392); experiment: Displacement of [3H]epibatidine from rat alpha4/beta4 nAChR expressed in HEK293 cells; assay type: cell-based; procedure, shortened: as §4
[15] = molecular target: Neuronal acetylcholine receptor subunit alpha-7 (Homo sapiens, UniProt P36544); experiment: Displacement of [3H]cytisine from alpha7 nAChR (unknown origin)
[16] = molecular target: Neuronal acetylcholine receptor; alpha4/beta2 (Homo sapiens, UniProt P17787+P43681); experiment: Displacement of [3H]cytisine from alpha4/beta2 nAChR (unknown origin); assay type: protein-complex assay

Sequence of Nicotinic acetylcholine receptor alpha-4/beta-2 (Q9ERK7 whole entry): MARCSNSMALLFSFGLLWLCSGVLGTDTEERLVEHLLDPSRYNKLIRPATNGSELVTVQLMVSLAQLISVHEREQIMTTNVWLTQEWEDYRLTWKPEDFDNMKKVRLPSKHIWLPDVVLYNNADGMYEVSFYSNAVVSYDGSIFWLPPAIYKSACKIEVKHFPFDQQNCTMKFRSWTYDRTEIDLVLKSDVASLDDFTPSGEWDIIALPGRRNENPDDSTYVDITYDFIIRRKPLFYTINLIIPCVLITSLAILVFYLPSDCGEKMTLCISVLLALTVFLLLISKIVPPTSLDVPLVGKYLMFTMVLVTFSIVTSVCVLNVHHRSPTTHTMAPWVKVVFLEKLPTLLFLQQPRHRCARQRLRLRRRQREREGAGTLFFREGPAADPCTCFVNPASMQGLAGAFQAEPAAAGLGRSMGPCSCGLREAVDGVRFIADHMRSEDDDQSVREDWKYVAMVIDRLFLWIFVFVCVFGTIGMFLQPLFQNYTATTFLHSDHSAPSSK
Sequence of Nicotinic acetylcholine receptor alpha-4/beta-2 (Q8R493 whole entry): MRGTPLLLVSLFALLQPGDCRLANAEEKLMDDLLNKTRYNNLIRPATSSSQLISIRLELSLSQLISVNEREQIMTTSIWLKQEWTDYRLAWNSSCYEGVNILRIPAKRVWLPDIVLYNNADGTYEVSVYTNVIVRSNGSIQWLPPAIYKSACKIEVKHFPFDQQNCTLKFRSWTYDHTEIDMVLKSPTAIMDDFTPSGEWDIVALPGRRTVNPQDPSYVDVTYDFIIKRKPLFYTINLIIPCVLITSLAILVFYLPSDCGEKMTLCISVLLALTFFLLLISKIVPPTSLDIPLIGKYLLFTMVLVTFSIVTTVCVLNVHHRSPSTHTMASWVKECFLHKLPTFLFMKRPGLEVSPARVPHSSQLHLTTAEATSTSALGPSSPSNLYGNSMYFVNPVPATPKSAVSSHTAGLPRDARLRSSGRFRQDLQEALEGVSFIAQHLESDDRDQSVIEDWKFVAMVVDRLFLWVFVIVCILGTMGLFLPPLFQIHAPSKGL
Sequence of Neuronal acetylcholine receptor; alpha4/beta2 (Rattus norvegicus, UniProt P09483+P12390) (P09483 whole entry): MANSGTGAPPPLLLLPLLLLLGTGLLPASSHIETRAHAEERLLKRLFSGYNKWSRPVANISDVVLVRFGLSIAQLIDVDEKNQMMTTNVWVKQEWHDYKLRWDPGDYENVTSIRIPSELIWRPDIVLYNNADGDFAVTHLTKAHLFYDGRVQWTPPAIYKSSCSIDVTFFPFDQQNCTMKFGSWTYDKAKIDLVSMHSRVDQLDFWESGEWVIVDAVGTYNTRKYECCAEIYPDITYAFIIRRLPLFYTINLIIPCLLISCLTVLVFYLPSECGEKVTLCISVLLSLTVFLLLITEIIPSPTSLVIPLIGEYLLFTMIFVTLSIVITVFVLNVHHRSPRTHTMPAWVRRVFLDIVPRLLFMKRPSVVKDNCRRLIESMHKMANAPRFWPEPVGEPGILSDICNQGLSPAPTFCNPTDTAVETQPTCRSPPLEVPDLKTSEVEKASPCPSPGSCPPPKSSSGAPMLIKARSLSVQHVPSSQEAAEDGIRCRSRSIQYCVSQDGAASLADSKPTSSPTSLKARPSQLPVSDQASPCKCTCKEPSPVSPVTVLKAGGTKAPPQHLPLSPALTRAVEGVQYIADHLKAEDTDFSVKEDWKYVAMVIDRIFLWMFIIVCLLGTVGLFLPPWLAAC
Sequence of Neuronal acetylcholine receptor; alpha4/beta2 (Rattus norvegicus, UniProt P09483+P12390) (P12390 whole entry): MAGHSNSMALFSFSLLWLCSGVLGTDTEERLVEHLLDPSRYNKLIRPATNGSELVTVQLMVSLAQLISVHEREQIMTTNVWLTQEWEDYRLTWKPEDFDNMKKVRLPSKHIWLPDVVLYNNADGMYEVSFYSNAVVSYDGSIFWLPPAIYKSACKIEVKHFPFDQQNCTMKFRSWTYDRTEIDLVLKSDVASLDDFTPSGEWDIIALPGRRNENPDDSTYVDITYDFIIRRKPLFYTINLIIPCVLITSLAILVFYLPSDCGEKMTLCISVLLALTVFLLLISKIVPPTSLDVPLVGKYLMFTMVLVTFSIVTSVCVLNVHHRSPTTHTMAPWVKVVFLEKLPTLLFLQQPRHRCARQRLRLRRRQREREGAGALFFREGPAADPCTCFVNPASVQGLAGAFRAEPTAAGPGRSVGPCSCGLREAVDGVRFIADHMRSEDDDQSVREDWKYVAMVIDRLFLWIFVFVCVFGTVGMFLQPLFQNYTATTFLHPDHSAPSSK
Sequence of Neuronal acetylcholine receptor; alpha4/beta4 (P09483 whole entry): as the sequence (P09483 whole entry) above
Sequence of Neuronal acetylcholine receptor; alpha4/beta4 (P12392 whole entry): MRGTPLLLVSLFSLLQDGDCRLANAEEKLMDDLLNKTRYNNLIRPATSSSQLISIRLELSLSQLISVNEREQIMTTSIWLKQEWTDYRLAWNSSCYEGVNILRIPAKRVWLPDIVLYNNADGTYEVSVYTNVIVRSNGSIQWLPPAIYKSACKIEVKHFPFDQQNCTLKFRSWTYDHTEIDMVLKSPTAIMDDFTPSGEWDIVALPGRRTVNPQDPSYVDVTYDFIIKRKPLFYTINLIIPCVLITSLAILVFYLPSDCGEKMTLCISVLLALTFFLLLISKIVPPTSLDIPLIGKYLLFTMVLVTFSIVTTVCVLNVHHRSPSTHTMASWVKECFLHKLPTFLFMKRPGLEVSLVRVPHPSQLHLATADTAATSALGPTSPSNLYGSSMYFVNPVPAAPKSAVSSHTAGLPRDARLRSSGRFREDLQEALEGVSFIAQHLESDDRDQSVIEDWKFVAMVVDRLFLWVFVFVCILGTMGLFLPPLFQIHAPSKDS
T1 sequence (P04757 whole entry): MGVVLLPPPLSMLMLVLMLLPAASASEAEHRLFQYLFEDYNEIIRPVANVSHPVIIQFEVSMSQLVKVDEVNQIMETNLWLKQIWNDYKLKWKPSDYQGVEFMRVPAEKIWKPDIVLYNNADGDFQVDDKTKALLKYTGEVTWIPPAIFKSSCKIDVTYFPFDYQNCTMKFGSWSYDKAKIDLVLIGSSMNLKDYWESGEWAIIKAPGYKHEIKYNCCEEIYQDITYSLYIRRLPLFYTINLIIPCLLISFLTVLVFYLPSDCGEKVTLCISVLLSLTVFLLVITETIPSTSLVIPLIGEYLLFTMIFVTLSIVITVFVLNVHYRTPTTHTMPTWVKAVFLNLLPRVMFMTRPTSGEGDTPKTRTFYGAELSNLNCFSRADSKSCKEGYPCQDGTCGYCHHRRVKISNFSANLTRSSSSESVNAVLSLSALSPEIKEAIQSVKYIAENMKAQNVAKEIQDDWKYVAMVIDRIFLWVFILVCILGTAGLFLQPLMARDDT
T1 sequence (P12392 whole entry): as the sequence (P12392 whole entry) above
Sequence of Neuronal acetylcholine receptor subunit alpha-7 (P36544 whole entry): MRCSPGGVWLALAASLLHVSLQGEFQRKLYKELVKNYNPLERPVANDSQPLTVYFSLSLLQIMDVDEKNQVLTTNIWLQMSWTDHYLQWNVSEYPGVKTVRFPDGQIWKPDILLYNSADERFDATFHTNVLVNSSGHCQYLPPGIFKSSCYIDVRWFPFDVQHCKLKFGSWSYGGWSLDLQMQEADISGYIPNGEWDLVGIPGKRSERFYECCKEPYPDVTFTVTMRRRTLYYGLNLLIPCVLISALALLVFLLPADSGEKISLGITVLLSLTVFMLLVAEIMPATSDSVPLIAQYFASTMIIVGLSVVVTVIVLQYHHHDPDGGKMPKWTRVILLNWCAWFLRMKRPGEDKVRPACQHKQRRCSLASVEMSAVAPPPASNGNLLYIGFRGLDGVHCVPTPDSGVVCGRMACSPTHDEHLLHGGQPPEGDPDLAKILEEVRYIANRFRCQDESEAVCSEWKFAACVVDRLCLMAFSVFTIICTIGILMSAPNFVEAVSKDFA
Sequence of Sodium-dependent dopamine transporter (Q01959 whole entry): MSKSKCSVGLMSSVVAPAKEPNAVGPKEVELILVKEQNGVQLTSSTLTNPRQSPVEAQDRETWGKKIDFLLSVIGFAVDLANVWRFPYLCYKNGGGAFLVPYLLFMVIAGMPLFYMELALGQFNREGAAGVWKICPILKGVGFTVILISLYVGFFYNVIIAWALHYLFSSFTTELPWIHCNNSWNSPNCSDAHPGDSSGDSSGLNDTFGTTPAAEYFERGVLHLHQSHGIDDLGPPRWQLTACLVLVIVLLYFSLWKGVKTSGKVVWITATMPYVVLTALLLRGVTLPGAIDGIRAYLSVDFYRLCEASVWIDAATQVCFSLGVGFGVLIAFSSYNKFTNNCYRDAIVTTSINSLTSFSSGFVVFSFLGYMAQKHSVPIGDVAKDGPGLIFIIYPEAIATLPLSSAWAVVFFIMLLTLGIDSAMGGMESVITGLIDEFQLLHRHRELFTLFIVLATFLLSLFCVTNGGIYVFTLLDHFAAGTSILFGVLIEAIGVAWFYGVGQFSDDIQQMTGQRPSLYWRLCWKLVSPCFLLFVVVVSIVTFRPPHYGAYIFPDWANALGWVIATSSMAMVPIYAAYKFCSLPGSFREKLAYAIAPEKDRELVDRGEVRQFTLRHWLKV
Sequence of Sodium-dependent noradrenaline transporter (P23975 whole entry): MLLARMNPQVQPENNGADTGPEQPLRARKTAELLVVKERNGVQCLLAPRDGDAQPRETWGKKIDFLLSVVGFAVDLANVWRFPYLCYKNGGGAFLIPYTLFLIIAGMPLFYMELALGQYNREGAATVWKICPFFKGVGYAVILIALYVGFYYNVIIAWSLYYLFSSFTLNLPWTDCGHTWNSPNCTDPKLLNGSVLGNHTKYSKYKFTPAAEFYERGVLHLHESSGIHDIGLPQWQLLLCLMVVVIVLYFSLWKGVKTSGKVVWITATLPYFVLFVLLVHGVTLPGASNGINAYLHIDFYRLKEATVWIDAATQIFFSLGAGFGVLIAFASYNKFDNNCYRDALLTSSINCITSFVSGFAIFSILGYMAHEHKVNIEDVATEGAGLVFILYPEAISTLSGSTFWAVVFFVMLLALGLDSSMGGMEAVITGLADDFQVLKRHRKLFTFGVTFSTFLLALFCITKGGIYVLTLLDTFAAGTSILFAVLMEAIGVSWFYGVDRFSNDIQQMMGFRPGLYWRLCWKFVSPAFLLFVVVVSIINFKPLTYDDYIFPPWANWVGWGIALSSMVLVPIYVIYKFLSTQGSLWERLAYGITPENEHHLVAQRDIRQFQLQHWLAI

SMILES | IC50 [2] | inhibition [3] | Ki [4] | IC50 [7] | Ki [9] | Ki [13] | Ki [14] | also measured
COc1cc2c(cc1OC)CN(C)CC2 | 100 µM | Dose-dependent effect | 0.87 µM | 12 µM | 300 µM | > 500 µM | 300 µM | Ki [1]: 129 µM; Ratio Ki [5]: > 300; Ratio Ki [6]: > 300; Ratio Ki [8]: > 300; Activity [10]: Active; Ki [11]: > 10000 µM; Ki [12]: 46.7 µM
CN1CCc2cc3c(cc2C1)OCO3 | 300 µM | Dose-dependent effect | 1.7 µM | 2.6 µM | 300 µM | 500 µM | 50 µM | –
CCCCC1c2cc(OC)c(OC)cc2CCN1C (stereo unspecified) | – | – | 30 µM | > 300 µM | – | – | – | –
CO[C@H]1CC=C2CCN3CCC4=C(CC(=O)OC4)[C@]23C1 | – | – | – | – | – | – | – | Ki [15]: 10.5 µM
COc1cc2c(cc1O)CCN(C)C2 | 1000 µM | Dose-dependent effect | 10 µM | 33 µM | 300 µM | > 500 µM | 100 µM | –
CCC1c2cc(OC)c(OC)cc2CCN1C (stereo unspecified) | – | – | 300 µM | > 300 µM | – | – | – | –
COc1cc2c(cc1OC)C(C1CCCCC1)N(C)CC2 (stereo unspecified) | – | – | 300 µM | > 300 µM | – | – | – | –
COc1cc2c(cc1OC)C(c1ccccc1)N(C)CC2 (stereo unspecified) | – | – | 100 µM | > 300 µM | – | – | – | –
COc1cccc(C2c3cc(OC)c(OC)cc3CCN2C)c1 (stereo unspecified) | – | – | 300 µM | > 300 µM | – | – | – | –
COc1ccc(C2c3cc(OC)c(OC)cc3CCN2C)cc1OC (stereo unspecified) | – | – | > 300 µM | > 300 µM | – | – | – | –
CN1CCc2cc(O)c(O)cc2C1 | > 1000 µM | Dose-dependent effect | 6.8 µM | 16 µM | 100 µM | > 500 µM | 100 µM | –
COc1cc2c(cc1O)CN(C)CC2 | > 1000 µM | Dose-dependent effect | 1.7 µM | 4.4 µM | 300 µM | > 500 µM | 100 µM | –
COc1cc2c(cc1OC)C1CCCN1CC2 (racemic) | 100 µM | Dose-dependent effect | 5.5 µM | 31 µM | 300 µM | > 500 µM | 100 µM | –
c1c2c(cc3c1OCO3)C1CCCN1CC2 (racemic) | 100 µM | Dose-dependent effect | 0.55 µM | 3.3 µM | 100 µM | – | 21 µM | –
COc1cc2c(cc1O)CCN1CCCC21 (racemic) | 300 µM | Dose-dependent effect | 100 µM | 50 µM | 300 µM | 500 µM | 100 µM | –
COc1cc2c(cc1O)C1CCCN1CC2 (racemic) | 300 µM | Dose-dependent effect | 3.4 µM | 23 µM | 100 µM | 300 µM | 100 µM | –
Oc1cc2c(cc1O)C1CCCN1CC2 (racemic) | 1000 µM | Dose-dependent effect | 11 µM | 100 µM | 100 µM | 300 µM | 50 µM | –
COc1cc2c(cc1OC)[C@]13CCCC[C@H]1CCN3CC2 (relative stereo) | 50 µM | Dose-dependent effect | 100 µM | 31 µM | 100 µM | 30 µM | 100 µM | –
c1c2c(cc3c1OCO3)[C@]13CCCC[C@H]1CCN3CC2 (relative stereo) | 50 µM | Dose-dependent effect | 7.3 µM | 9.2 µM | 30 µM | 18 µM | 50 µM | –
COc1cc2c(cc1O)CCN1CC[C@@H]3CCCC[C@@]231 (relative stereo) | 50 µM | Dose-dependent effect | 8.5 µM | 2.3 µM | 100 µM | 20 µM | 50 µM | –
COc1cc2c(cc1O)[C@]13CCCC[C@H]1CCN3CC2 (relative stereo) | 33 µM | Dose-dependent effect | 18 µM | 2.9 µM | 30 µM | 5.5 µM | 23 µM | –
Oc1cc2c(cc1O)[C@]13CCCC[C@H]1CCN3CC2 (relative stereo) | 50 µM | Dose-dependent effect | 1.5 µM | 0.58 µM | 30 µM | 7.3 µM | 19 µM | –
COc1cc2c(cc1O)CCN1CC=C3C=C[C@H](OC)C[C@]321 [ERYSODINE] | – | – | – | – | – | – | – | Ki [15]: 7.5 µM
COc1cc2c(cc1OC)[C@]13C[C@@H](OC)C=CC1=CCN3CC2 [ERYSOTRINE] | – | – | – | – | – | – | – | Ki [16]: 0.6 µM
